According to ChEMBL document CHEMBL3632581, “Dimers of Melampomagnolide B Exhibit Potent Anticancer Activity against Hematological and Solid Tumor Cells” (J Med Chem, 2015):
pEC50: −log10 of the molar value.

Tests used:
KM12 = experiment: Cytotoxicity against human KM12 cells after 48 hrs by SRB assay; type: functional; settings: KM12, 48 h
How it was run: (§1)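 NCI-60 five-dose screen at 10−8 to 10−4 M. Cells were plated at 5,000–40,000/well in RPMI 1640 with 5% FBS and 2 mM L-glutamine, then preincubated 24 h, and time-zero plates were TCA-fixed. Compound was added from DMSO stocks and exposed 48 h at 37 °C. Cells were TCA-fixed, SRB-stained, and read at 515 nm. LC50 is the concentration halving the cell population through cell death.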

OVCAR-8 = experiment: Cytotoxicity against human OVCAR8 cells after 48 hrs by SRB assay; type: functional; settings: OVCAR-8, 48 h; how it was run: as §1
LOX IMVI = experiment: Cytotoxicity against human LOXIMVI cells after 48 hrs by SRB assay; type: functional; how it was run: as §1
SN12C = experiment: Cytotoxicity against human SN12C cells after 48 hrs by SRB assay; type: functional; how it was run: as §1
[1] = Antileukemic activity against human AML02 cells after 24 hrs by annexin V/7-AAD staining-based flow cytometric analysis; type: functional, cell-based
How it was run: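 Primary AML specimens from consenting donors, isolated by Ficoll-Paque gradient and sometimes cryopreserved. Cells were held 1 h in serum-free IMDM with 20% BIT 9500, LDL and β-mercaptoethanol before drug (DMSO stock diluted in PBS, ≤0.5% DMSO final). Exposure was 24 h over 0.5-10 μM. Annexin V/7-AAD double-negative cells, normalized to vehicle, gave the EC50. Run in triplicate.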

UACC-62 = experiment: Cytotoxicity against human UACC62 cells after 48 hrs by SRB assay; type: functional; settings: UACC-62, 48 h
How it was run: (§2)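 NCI-60 screen: cells grown in RPMI 1640 with 5% FBS and 2 mM L-glutamine, plated at 5,000–40,000 cells/well by doubling time, and preincubated 24 h at 37 °C before drug. Drug was diluted from DMSO stock and given at five concentrations, 10−4 to 10−8 M, for 48 h. Cells fixed with cold TCA, SRB stained, OD read at 515 nm against time-zero and vehicle plates. LC50 taken as the concentration that halves cell population through cell death.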

PC-3 = experiment: Cytotoxicity against human PC3 cells after 48 hrs by SRB assay; type: functional; settings: PC-3, 48 h; how it was run: as §1
[2] = Antileukemic activity against human M9-ENL1 cells after 24 hrs by annexin V/7-AAD staining-based flow cytometric analysis; type: functional, cell-based
How it was run: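 M9-ENL1 cells in alpha-MEM with 5% human plasma, 20% FBS, SCF, IL-3, IL-7 and FLT3. Drug came from a DMSO stock diluted in PBS (≤0.5% DMSO final), for 24 h over 0.5-10 μM. Cells negative for both annexin V and 7-AAD were taken as non-apoptotic and normalized to vehicle. EC50 read from dose-response curves, triplicate.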

SR = experiment: Cytotoxicity against human SR cells after 48 hrs by SRB assay; type: functional; how it was run: as §2
ACHN = experiment: Cytotoxicity against human ACHN cells after 48 hrs by SRB assay; type: functional; how it was run: as §1
HL-60(TB) = experiment: Cytotoxicity against human HL-60(TB) cells after 48 hrs by SRB assay; type: functional; settings: HL-60, 48 h; how it was run: as §1
SK-MEL-5 = experiment: Cytotoxicity against human SK-MEL-5 cells after 48 hrs by SRB assay; type: functional; settings: SK-MEL-5, 48 h; how it was run: as §1
CAKI-1 = experiment: Cytotoxicity against human Caki1 cells after 48 hrs by SRB assay; type: functional; settings: CAKI-1, 48 h; how it was run: as §1
MDA-MB-468 = experiment: Cytotoxicity against human MDA-MB-468 cells after 48 hrs by SRB assay; type: functional; settings: MDA-MB-468, 48 h; how it was run: as §1
NCI-H226 = experiment: Cytotoxicity against human NCI-H226 cells after 48 hrs by SRB assay; type: functional; settings: NCI-H226, 48 h; how it was run: as §1
UO-31 = experiment: Cytotoxicity against human UO31 cells after 48 hrs by SRB assay; type: functional; settings: UO-31, 48 h; how it was run: as §2
NCI-H23 = experiment: Cytotoxicity against human NCI-H23 cells after 48 hrs by SRB assay; type: functional; settings: NCI-H23, 48 h; how it was run: as §1
SK-OV-3 = experiment: Cytotoxicity against human SKOV3 cells after 48 hrs by SRB assay; type: functional; settings: SK-OV-3, 48 h; how it was run: as §1
A549 = experiment: Cytotoxicity against human A549 cells after 48 hrs by SRB assay; type: functional; settings: A549, 48 h; how it was run: as §1
OVCAR-4 = experiment: Cytotoxicity against human OVCAR4 cells after 48 hrs by SRB assay; type: functional; settings: OVCAR-4, 48 h; how it was run: as §1
SW-620 = experiment: Cytotoxicity against human SW620 cells after 48 hrs by SRB assay; type: functional; settings: SW-620, 48 h; how it was run: as §2
Malme-3M = experiment: Cytotoxicity against human MALME-3M cells after 48 hrs by SRB assay; type: functional; how it was run: as §1
NCI-H522 = experiment: Cytotoxicity against human NCI-H522 cells after 48 hrs by SRB assay; type: functional; settings: NCI-H522, 48 h; how it was run: as §1
NCI-H460 = experiment: Cytotoxicity against human NCI-H460 cells after 48 hrs by SRB assay; type: functional; settings: NCI-H460, 48 h; how it was run: as §1
SF-539 = experiment: Cytotoxicity against human SF539 cells after 48 hrs by SRB assay; type: functional; settings: SF-539, 48 h; how it was run: as §1
[3] = Cytotoxicity against human NCI-ADR-RES cells after 48 hrs by SRB assay; type: functional; how it was run: as §1
SF-268 = experiment: Cytotoxicity against human SF268 cells after 48 hrs by SRB assay; type: functional; settings: SF-268, 48 h; how it was run: as §1
[4] = Cytotoxicity against hematopoietic progenitor cells isolated from human umbilical cord blood by annexin V staining-based flow cytometric analysis; type: cell-based
How it was run: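 Cord-blood mononuclear cells from Ficoll-Paque were plated in serum-free medium, with drug from a DMSO stock (≤0.5% DMSO final). Cells were stained for CD34, CD45 and annexin V. The non-apoptotic fraction (annexin V-negative within the CD34+CD45dim compartment) was normalized to vehicle, and EC50 was fitted where possible. Triplicate.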

SF-295 = experiment: Cytotoxicity against human SF295 cells after 48 hrs by SRB assay; type: functional; settings: SF-295, 48 h; how it was run: as §1
BT-549 = experiment: Cytotoxicity against human BT549 cells after 48 hrs by SRB assay; type: functional; settings: BT-549, 48 h; how it was run: as §1
DU-145 = experiment: Cytotoxicity against human DU145 cells after 48 hrs by SRB assay; type: functional; settings: DU-145, 48 h; how it was run: as §1
[5] = read-out: LC50 (the source's name)

C=C1C(=O)O[C@H]2[C@H]1CC/C(COC(=O)NCCCCNC(=O)OC/C1=C/CC[C@@]3(C)O[C@H]3[C@H]3OC(=O)C(=C)[C@@H]3CC1)=C\CC[C@@]1(C)O[C@@H]21
GI50 (KM12): 3.18 µM
CC50 (KM12; [5]): 43.3 µM
GI50 (OVCAR-8): 2.18 µM
CC50 (OVCAR-8; [5]): 40.2 µM
GI50 (LOX IMVI): 0.51 µM
CC50 (LOX IMVI; [5]): 5.15 µM
GI50 (SN12C): 2.75 µM
CC50 (SN12C; [5]): 39.5 µM
pEC50 [1]: 5.70
GI50 (UACC-62): 0.75 µM
CC50 (UACC-62; [5]): 7.06 µM
GI50 (PC-3): 2.55 µM
LC50 (concentration killing half the cell population) (PC-3): 30.5 µM
pEC50 [2]: 5.82
GI50 (SR): 0.54 µM
CC50 (SR; [5]): > 100 µM
GI50 (ACHN): 3.44 µM
CC50 (ACHN; [5]): 39.8 µM
GI50 (HL-60(TB)): 0.25 µM
CC50 (HL-60(TB); [5]): > 100 µM
GI50 (SK-MEL-5): 3.33 µM
CC50 (SK-MEL-5; [5]): 41.4 µM
GI50 (CAKI-1): 10.8 µM
CC50 (CAKI-1; [5]): 49.1 µM
GI50 (MDA-MB-468): 0.42 µM
LC50 (MDA-MB-468): 7.76 µM
GI50 (NCI-H226): 11.4 µM
CC50 (NCI-H226; [5]): 81.6 µM
GI50 (UO-31): 7.61 µM
CC50 (UO-31; [5]): 47.7 µM
GI50 (NCI-H23): 2.18 µM
CC50 (NCI-H23; [5]): 30.4 µM
GI50 (SK-OV-3): 12.7 µM
CC50 (SK-OV-3; [5]): 50.4 µM
GI50 (A549): 8.02 µM
CC50 (A549; [5]): 58.7 µM
GI50 (OVCAR-4): 1.77 µM
CC50 (OVCAR-4; [5]): 30.5 µM
GI50 (SW-620): 0.58 µM
CC50 (SW-620; [5]): 5.56 µM
GI50 (Malme-3M): 0.45 µM
CC50 (Malme-3M; [5]): 8.43 µM
GI50 (NCI-H522): 0.16 µM
CC50 (NCI-H522; [5]): 0.84 µM
GI50 (NCI-H460): 4.61 µM
CC50 (NCI-H460; [5]): 60.7 µM
GI50 (SF-539): 1.55 µM
CC50 (SF-539; [5]): 8.84 µM
GI50 [3]: 37.7 µM
CC50 [3, 5]: > 100 µM
GI50 (SF-268): 3.18 µM
CC50 (SF-268; [5]): 51 µM
pEC50 [4]: < 5.00
GI50 (SF-295): 13 µM
CC50 (SF-295; [5]): 57.7 µM
GI50 (BT-549): 1.6 µM
LC50 (BT-549): 8.23 µM
GI50 (DU-145): 3.21 µM
LC50 (concentration killing half the cells) (DU-145): 33.8 µM
